# Laboratory results taken from ChEMBL document CHEMBL3576803, “Antimicrobial Phenolic Bisabolanes and Related Derivatives from Penicillium aculeatum SD-321, a Deep Sea Sediment-Derived Fungus” (J Nat Prod, 2015).
# Tests used:
# [1] = tested on: Escherichia coli; test: Antibacterial activity against Escherichia coli EMBLC-1 by microplate assay; format: functional
# [2] = tested on: Staphylococcus aureus; test: Antibacterial activity against Staphylococcus aureus EMBLC-2 by microplate assay; format: functional
# [3] = tested on: Aeromonas hydrophila; test: Antibacterial activity against Aeromonas hydrophila QDIO-1 by microplate assay; format: functional
# [4] = tested on: Edwardsiella tarda; test: Antibacterial activity against Edwardsiella tarda QDIO-2 by microplate assay; format: functional
# [5] = tested on: Micrococcus luteus; test: Antibacterial activity against Micrococcus luteus QDIO-3 by microplate assay; format: functional
# [6] = tested on: Pseudomonas aeruginosa; test: Antibacterial activity against Pseudomonas aeruginosa QDIO-4 by microplate assay; format: functional
# [7] = tested on: Vibrio alginolyticus; test: Antibacterial activity against Vibrio alginolyticus QDIO-5 by microplate assay; format: functional
# [8] = tested on: Vibrio anguillarum; test: Antibacterial activity against Vibrio anguillarum QDIO-6 by microplate assay; format: functional
# [9] = tested on: Vibrio harveyi; test: Antibacterial activity against Vibrio harveyi QDIO-7 by microplate assay; format: functional
# [10] = tested on: Vibrio parahaemolyticus; test: Antibacterial activity against Vibrio parahaemolyticus QDIO-8 by microplate assay; format: functional
# [11] = tested on: Alternaria brassicae; test: Antifungal activity against Alternaria brassicae QDAU-1 by microplate assay; format: functional
# In short: (§1)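 Phytopathogenic fungal strains came from a research group at Qingdao Agricultural University and are kept at the Key Laboratory of Experimental Marine Biology, Institute of Oceanology, CAS. Tested by microplate assay with amphotericin B as the positive control.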
# [12] = tested on: Colletotrichum gloeosporioides; test: Antifungal activity against Colletotrichum gloeosporioides QDAU-2 by microplate assay; format: functional; in short: as §1
# [13] = tested on: Gaeumannomyces graminis; test: Antifungal activity against Gaeumannomyces graminis QDAU-3 by microplate assay; format: functional; in short: as §1
# [14] = Toxicity in brine shrimp; format: organism-based; settings: artemia salina, in vivo; read-out: LD50 (the source's name)
SMILES,MIC [1] [µg/mL],MIC [2] [µg/mL],MIC [3] [µg/mL],MIC [4] [µg/mL],MIC [5] [µg/mL],MIC [6] [µg/mL],MIC [7] [µg/mL],MIC [8] [µg/mL],MIC [9] [µg/mL],MIC [10] [µg/mL],MIC [11] [µg/mL],MIC [12] [µg/mL],MIC [13] [µg/mL],LC50 [14] [µg/mL]
C=C(C)CCC[C@](C)(O)c1ccc(C(=O)O)cc1O [11-DEHYDROSYDONIC ACID],> 32,32,> 32,> 32,32,> 32,> 32,> 32,4,32,> 32,32,> 32,> 10
Cc1cc(O)cc(Oc2cc(C)cc(OCc3ccc([C@@](C)(O)CCCC(C)C)c(O)c3)c2)c1,> 32,> 32,> 32,> 32,1,32,2,> 32,> 32,> 32,0.5,> 32,32,> 10
CC(C)(O)CCC[C@](C)(O)c1ccc(C(=O)O)cc1O,32,> 32,32,> 32,> 32,> 32,> 32,32,> 32,32,> 32,> 32,> 32,> 10
CC(C)CCC[C@](C)(O)c1ccc(COC(=O)c2ccc([C@@](C)(O)CCCC(C)C)c(O)c2)cc1O,> 32,> 32,> 32,8,> 32,> 32,> 32,> 32,> 32,32,32,> 32,> 32,> 10
C=C(CCCC(C)C)c1ccc(C(=O)O)cc1O,> 32,32,> 32,> 32,> 32,> 32,> 32,> 32,4,32,> 32,> 32,0.5,> 10
Cc1ccc([C@@]2(C)CCC(=O)O2)c(O)c1,32,32,> 32,> 32,> 32,> 32,> 32,> 32,4,> 32,> 32,32,32,> 10
CC(C)C(O)CC[C@](C)(O)c1ccc(C(=O)O)cc1O (some centres undefined),> 32,32,32,> 32,> 32,> 32,> 32,> 32,8,32,> 32,> 32,> 32,> 10
O=C(N[C@H](CO)[C@H](O)c1ccc([N+](=O)[O-])cc1)C(Cl)Cl [CHLORAMPHENICOL],4,0.5,4,8,8,8,0.5,0.5,4,0.5,,,,
C/C(=C\CCC(C)C)c1ccc(Cc2c(C)cc(Oc3cc(C)cc(O)c3)cc2O)cc1O,32,> 32,> 32,> 32,8,4,8,32,> 32,32,32,32,32,> 10
CC(C)CCC[C@](C)(O)c1ccc(C(=O)O)cc1O,> 32,32,> 32,32,> 32,> 32,> 32,32,4,4,> 32,32,0.5,> 10
C[C@@H]1[C@H](O)[C@@H](C)/C=C/C=C/C=C/C=C/C=C/C=C/C=C/[C@H](O[C@@H]2O[C@H](C)[C@@H](O)[C@H](N)[C@@H]2O)C[C@@H]2O[C@](O)(C[C@@H](O)C[C@@H](O)[C@H](O)CC[C@@H](O)C[C@@H](O)CC(=O)O[C@H]1C)C[C@H](O)[C@H]2C(=O)O [AMPHOTERICIN B],,,,,,,,,,,32,32,64,
